The values below come from ChEMBL document CHEMBL1137349, “Selective angiotensin II AT2 receptor agonists: arylbenzylimidazole structure-activity relationships” (J Med Chem, 2006).

Active and inactive are the calls of the source. The rule behind the calls is not given here.

Test [1] relates to NG108-15. The experiment in a line: Induction of NG108-15 cell death at 1 uM. Type of test: functional, cell-based. The method in brief: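 NG108-15 neuroblastoma × glioma hybrid cells plated at 4 × 10⁴ cells per 35 mm dish and cultured 3 days with test agent across 1 pM to 1 µM. Cells were then examined by phase contrast microscopy and micrographs taken to assess cell death.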

The subject of test [2] is NG108-15. The experiment in a line: Induction of neurite growth in NG108-15 cells at 0.1 uM after 3 days in presence of PD-123319. The format is functional, cell-based. Put shortly:
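Here the 0.1 µM agonist was co-incubated with 1 µM of the AT2 antagonist PD 123,319 for 3 days. NG108-15 cells were plated at 4 × 10⁴ per 35 mm dish. The percentage of cells bearing a neurite longer than the cell body was counted from phase-contrast micrographs of 50–100 cells.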

Test [3] has as its system NG108-15. The experiment in a line: Induction of neurite growth in NG108-15 cells at 0.1 uM after 3 days. The format is functional, cell-based. The method in brief:
(§1)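 NG108-15 cells, which express only AT2, were plated at 4 × 10⁴ cells per 35 mm dish and grown 3 days with or without 0.1 µM agonist, with Ang II as reference. Micrographs were taken under phase contrast. Cells with at least one neurite longer than the cell body were scored positive, as a percentage of 50–100 total cells.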

Test [4] concerns the target Type-1 angiotensin II receptor (Rattus norvegicus) (UniProt P25095). The experiment in a line: Displacement of [125I]Ang2 from AT1 receptor in rat liver membrane. On the technique in general: Loss of bound radioactivity is the signal in a displacement assay; it reports binding, not function.
The subject of test [5] is NG108-15. The experiment in a line: Induction of neurite growth in NG108-15 cells relative to control. Type of test: functional, cell-based. The method in brief:
as §1

In the case of `CCCCOC(=O)NS(=O)(=O)c1sc(CCC)cc1-c1ccc(Cn2ccnc2)cc1`, the result in the test with NG108-15 [1] and in the test on NG108-15 [3] was Active. Besides, the outcome with NG108-15 [2] was inactive. The compound `CCCCOC(=O)NS(=O)(=O)c1sc(CCCC)cc1-c1ccc(Cn2ccnc2)cc1` returned a Ki in test [4] above 10 µM. The same measure, in the same setting: the value for `CC(C)Cc1cc(-c2ccc(Cn3ccnc3)cc2)c(S(=O)(=O)NC(=O)OC(C)(C)C)s1` was above 10 µM; that for `CCCCc1ccc(S(=O)(=O)NC(=O)OCC)c(-c2ccc(Cn3ccnc3)cc2)c1` was above 10 µM.

As to `CCCCS(=O)(=O)NC(=O)c1sc(CC(C)C)cc1-c1ccc(Cn2ccnc2)cc1`, the Ki in test [4] was above 10 µM. For the compound `CC(C)Cc1cc(-c2ccc(Cn3ccnc3)cc2)c(S(=O)(=O)NC(=O)OC(C)C)s1`, the Ki in test [4] was above 10 µM. On the same count and under the same terms, the value for `CCCCS(=O)(=O)NS(=O)(=O)c1sc(CC(C)C)cc1-c1ccc(Cn2ccnc2)cc1` was above 10 µM.

As to `CCCCN(C)C(=O)NS(=O)(=O)c1sc(CC(C)C)cc1-c1ccc(Cn2ccnc2)cc1`, the Ki in test [4] is above 10 µM.

Take `CCCCOC(=O)NS(=O)(=O)c1ccc(CCCC)cc1-c1ccc(Cn2ccnc2)cc1`: the Ki in test [4] is above 10 µM. In the case of `Cc1cc(Cn2cnc3c2C[C@@H](C(=O)O)N(C(=O)C(c2ccccc2)c2ccccc2)C3)ccc1N(C)C`, the result in the test with NG108-15 [5] was inactive. Compound `COCCOC(=O)NS(=O)(=O)c1sc(CC(C)C)cc1-c1ccc(Cn2ccnc2)cc1` gave an inhibition constant (Ki) in test [4] above 10 µM. Regarding `CCCCOC(=O)NS(=O)(=O)c1ccc(OC(C)C)cc1-c1ccc(Cn2ccnc2)cc1`, the Ki in test [4] was above 10 µM. Regarding `CCCCOC(=O)NS(=O)(=O)c1ccc(OCCCC)cc1-c1ccc(Cn2ccnc2)cc1`, the outcome in the test with NG108-15 [1] and in the test with NG108-15 [3] was Active. Moreover, the outcome in the test with NG108-15 [2] was inactive.

Usually Ki stands for the dissociation constant of the complex between target and ligand, obtained from inhibition or displacement. Read a high Ki as a looser hold on the target.
